How the values were obtained:
[1] = system: Proto-oncogene tyrosine-protein kinase receptor Ret (Homo sapiens), P07949 [V804L]; assay: Inhibition of RET V804L mutant (unknown origin) using [gamma-33P]ATP assessed as residual activity at 3 uM
[2] = biological target: Serine/threonine-protein kinase PAK 2 (Homo sapiens) (UniProt Q13177); assay: Inhibition of PAK2 (unknown origin) using [gamma-33P]ATP assessed as residual activity at 3 uM
[3] = biological target: Serine/threonine-protein kinase PAK 1 (Homo sapiens) (UniProt Q13153); assay: Inhibition of PAK1 (unknown origin) using [gamma-33P]ATP assessed as residual activity at 3 uM
[4] = biological target: Mitogen-activated protein kinase kinase kinase 14 (Homo sapiens) (UniProt Q99558); assay: Inhibition of NIK (unknown origin) using [gamma-33P]ATP assessed as residual activity at 3 uM
[5] = biological target: Serine/threonine-protein kinase Nek6 (Homo sapiens) (UniProt Q9HC98); assay: Inhibition of NEK6 (unknown origin) using [gamma-33P]ATP assessed as residual activity at 3 uM
[6] = biological target: Serine/threonine-protein kinase 26 (Homo sapiens) (UniProt Q9P289); assay: Inhibition of MST4 (unknown origin) using [gamma-33P]ATP assessed as residual activity at 3 uM
Chain of Serine/threonine-protein kinase 26 (Homo sapiens) (Q9P289 whole entry, looked up): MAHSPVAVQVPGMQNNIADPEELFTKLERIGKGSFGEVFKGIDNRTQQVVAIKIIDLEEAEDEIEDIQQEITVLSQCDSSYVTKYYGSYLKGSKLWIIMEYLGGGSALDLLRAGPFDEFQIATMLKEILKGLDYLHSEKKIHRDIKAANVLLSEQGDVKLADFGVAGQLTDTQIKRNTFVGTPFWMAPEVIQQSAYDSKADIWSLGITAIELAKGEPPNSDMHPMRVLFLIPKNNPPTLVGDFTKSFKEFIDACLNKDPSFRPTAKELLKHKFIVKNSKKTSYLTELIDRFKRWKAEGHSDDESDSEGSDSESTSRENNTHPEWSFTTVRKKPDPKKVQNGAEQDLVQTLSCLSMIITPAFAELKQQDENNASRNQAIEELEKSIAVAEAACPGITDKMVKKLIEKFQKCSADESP

[7] = biological target: Ribosomal protein S6 kinase alpha-5 (Homo sapiens) (UniProt O75582); assay: Inhibition of MSK1 (unknown origin) using [gamma-33P]ATP assessed as residual activity at 3 uM
[8] = biological target: Calcium/calmodulin-dependent protein kinase type 1D (Homo sapiens) (UniProt Q8IU85); assay: Inhibition of CAMK1d (unknown origin) using [gamma-33P]ATP assessed as residual activity at 3 uM
Chain of Calcium/calmodulin-dependent protein kinase type 1D (Homo sapiens) (Q8IU85 whole entry, looked up): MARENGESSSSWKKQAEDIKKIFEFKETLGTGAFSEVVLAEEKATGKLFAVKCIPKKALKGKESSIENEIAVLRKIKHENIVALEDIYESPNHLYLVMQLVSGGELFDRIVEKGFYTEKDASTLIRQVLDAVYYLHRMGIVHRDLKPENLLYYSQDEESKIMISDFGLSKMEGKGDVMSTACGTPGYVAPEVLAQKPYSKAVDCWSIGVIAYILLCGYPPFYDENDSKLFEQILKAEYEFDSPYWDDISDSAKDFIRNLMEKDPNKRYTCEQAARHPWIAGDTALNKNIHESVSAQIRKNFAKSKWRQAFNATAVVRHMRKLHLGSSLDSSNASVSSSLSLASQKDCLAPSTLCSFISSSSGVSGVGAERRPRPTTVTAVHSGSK
Procedure, shortened: (§1)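 Radiometric profiling across 288 kinases (261 wild-type, 27 mutant), run as an outsourced service. Inhibition read out as [gamma-33P]ATP incorporation into substrate.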

[9] = system: Epidermal growth factor receptor (Homo sapiens), P00533 [L861R,T790M]; assay: Inhibition of EGFR […] double mutant (unknown origin) using [gamma-33P]ATP assessed as residual activity at 3 uM; format: protein assay
Procedure, shortened: (§2)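 Reaction Biology HotSpot radiometric profiling panel of 288 kinases (261 wild-type, 27 mutant). Kinase activity was read out by incorporation of [γ-33P]ATP.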

[10] = system: Epidermal growth factor receptor (Homo sapiens), P00533 [L861Q]; assay: Inhibition of EGFR L861Q mutant(unknown origin) using [gamma-33P]ATP assessed as residual activity at 3 uM; format: protein assay; procedure, shortened: as §2
[11] = biological target: Mitogen-activated protein kinase 9 (Homo sapiens) (UniProt P45984); assay: Inhibition of JNK2a2 (unknown origin) using [gamma-33P]ATP assessed as residual activity at 3 uM
Procedure, shortened: (§3)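 Radiometric kinase profiling service covering 288 kinases (261 wild-type, 27 mutant). Inhibition was read as incorporation from [γ-³³P]ATP.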

[12] = biological target: Tyrosine-protein kinase JAK3 (Homo sapiens) (UniProt P52333); assay: Inhibition of JAK3 (unknown origin) using [gamma-33P]ATP assessed as residual activity at 3 uM; procedure, shortened: as §3
[13] = biological target: Tyrosine-protein kinase receptor UFO (Homo sapiens) (UniProt P30530); assay: Inhibition of AXL (unknown origin) using [gamma-33P]ATP assessed as residual activity at 3 uM; procedure, shortened: as §1
[14] = biological target: Aurora kinase C (Homo sapiens) (UniProt Q9UQB9); assay: Inhibition of Aurora C (unknown origin) using [gamma-33P]ATP assessed as residual activity at 3 uM; procedure, shortened: as §1
Chain of Aurora kinase C (Homo sapiens) (Q9UQB9 whole entry): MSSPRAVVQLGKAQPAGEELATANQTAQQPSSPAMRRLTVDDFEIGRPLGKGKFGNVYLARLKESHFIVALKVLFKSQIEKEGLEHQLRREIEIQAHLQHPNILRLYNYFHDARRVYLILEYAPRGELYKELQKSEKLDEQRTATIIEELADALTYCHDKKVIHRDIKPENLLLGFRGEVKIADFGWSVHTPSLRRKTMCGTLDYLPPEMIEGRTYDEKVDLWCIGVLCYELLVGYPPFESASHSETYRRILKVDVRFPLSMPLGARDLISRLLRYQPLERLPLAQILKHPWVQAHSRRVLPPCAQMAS

[15] = biological target: Serine/threonine-protein kinase A-Raf (Homo sapiens) (UniProt P10398); assay: Inhibition of ARAF (unknown origin) using [gamma-33P]ATP assessed as residual activity at 3 uM; procedure, shortened: as §1
[16] = biological target: Activin receptor type-1B (Homo sapiens) (UniProt P36896); assay: Inhibition of ALK4 (unknown origin) using [gamma-33P]ATP assessed as residual activity at 3 uM; procedure, shortened: as §1
[17] = biological target: Tyrosine-protein kinase ABL2 (Homo sapiens) (UniProt P42684); assay: Inhibition of ABL2 (unknown origin) using [gamma-33P]ATP assessed as residual activity at 3 uM; procedure, shortened: as §1
[18] = system: Tyrosine-protein kinase ABL1 (Homo sapiens), P00519 [M351T]; assay: Inhibition of ABL1 M351T mutant (unknown origin) using [gamma-33P]ATP assessed as residual activity at 3 uM; procedure, shortened: as §1
[19] = system: Tyrosine-protein kinase ABL1 (Homo sapiens), P00519 [H396P]; assay: Inhibition of ABL1 H396P mutant (unknown origin) using [gamma-33P]ATP assessed as residual activity at 3 uM; procedure, shortened: as §1
[20] = biological target: Serine/threonine-protein kinase WNK3 (Homo sapiens) (UniProt Q9BYP7); assay: Inhibition of WNK3 (unknown origin) using [gamma-33P]ATP assessed as residual activity at 3 uM
[21] = biological target: Rho-associated protein kinase 1 (Homo sapiens) (UniProt Q13464); assay: Inhibition of ROCK1 (unknown origin) using [gamma-33P]ATP assessed as residual activity at 3 uM
[22] = biological target: Proto-oncogene tyrosine-protein kinase receptor Ret (Homo sapiens) (UniProt P07949); assay: Inhibition of RET (unknown origin) using [gamma-33P]ATP assessed as residual activity at 3 uM
Chain of Proto-oncogene tyrosine-protein kinase receptor Ret (Homo sapiens) (P07949 whole entry): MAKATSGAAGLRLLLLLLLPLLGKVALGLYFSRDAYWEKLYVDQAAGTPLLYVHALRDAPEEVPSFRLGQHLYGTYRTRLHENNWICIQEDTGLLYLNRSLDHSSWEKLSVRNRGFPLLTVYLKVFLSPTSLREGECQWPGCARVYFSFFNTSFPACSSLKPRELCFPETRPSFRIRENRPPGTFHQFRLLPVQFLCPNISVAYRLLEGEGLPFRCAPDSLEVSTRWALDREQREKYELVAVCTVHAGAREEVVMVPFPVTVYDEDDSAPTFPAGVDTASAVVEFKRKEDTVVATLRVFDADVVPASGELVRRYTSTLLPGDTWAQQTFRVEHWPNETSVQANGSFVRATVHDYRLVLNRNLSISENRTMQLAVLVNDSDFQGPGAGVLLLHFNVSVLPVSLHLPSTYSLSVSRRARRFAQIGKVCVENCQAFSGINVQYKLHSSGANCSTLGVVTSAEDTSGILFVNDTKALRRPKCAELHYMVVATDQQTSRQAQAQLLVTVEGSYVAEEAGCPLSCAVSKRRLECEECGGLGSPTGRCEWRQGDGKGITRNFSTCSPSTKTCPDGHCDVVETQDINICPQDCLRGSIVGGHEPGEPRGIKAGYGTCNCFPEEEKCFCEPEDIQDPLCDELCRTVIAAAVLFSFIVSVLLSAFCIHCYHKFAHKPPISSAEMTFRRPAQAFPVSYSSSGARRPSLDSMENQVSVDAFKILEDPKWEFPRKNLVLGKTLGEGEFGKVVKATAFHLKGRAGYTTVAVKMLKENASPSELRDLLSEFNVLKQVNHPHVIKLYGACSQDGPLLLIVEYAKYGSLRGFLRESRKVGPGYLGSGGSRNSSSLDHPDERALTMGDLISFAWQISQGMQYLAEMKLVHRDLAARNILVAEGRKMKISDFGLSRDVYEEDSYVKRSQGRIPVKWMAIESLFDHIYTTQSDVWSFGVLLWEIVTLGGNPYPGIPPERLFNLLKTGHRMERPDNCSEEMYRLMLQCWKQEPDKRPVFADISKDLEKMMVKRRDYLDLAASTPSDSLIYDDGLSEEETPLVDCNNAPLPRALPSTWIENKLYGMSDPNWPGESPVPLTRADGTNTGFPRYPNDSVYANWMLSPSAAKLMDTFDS

[23] = biological target: Homeodomain-interacting protein kinase 2 (Homo sapiens) (UniProt Q9H2X6); assay: Inhibition of HIPK2 (unknown origin) using [gamma-33P]ATP assessed as residual activity at 3 uM; procedure, shortened: as §3
Chain of Homeodomain-interacting protein kinase 2 (Homo sapiens) (Q9H2X6 whole entry, looked up): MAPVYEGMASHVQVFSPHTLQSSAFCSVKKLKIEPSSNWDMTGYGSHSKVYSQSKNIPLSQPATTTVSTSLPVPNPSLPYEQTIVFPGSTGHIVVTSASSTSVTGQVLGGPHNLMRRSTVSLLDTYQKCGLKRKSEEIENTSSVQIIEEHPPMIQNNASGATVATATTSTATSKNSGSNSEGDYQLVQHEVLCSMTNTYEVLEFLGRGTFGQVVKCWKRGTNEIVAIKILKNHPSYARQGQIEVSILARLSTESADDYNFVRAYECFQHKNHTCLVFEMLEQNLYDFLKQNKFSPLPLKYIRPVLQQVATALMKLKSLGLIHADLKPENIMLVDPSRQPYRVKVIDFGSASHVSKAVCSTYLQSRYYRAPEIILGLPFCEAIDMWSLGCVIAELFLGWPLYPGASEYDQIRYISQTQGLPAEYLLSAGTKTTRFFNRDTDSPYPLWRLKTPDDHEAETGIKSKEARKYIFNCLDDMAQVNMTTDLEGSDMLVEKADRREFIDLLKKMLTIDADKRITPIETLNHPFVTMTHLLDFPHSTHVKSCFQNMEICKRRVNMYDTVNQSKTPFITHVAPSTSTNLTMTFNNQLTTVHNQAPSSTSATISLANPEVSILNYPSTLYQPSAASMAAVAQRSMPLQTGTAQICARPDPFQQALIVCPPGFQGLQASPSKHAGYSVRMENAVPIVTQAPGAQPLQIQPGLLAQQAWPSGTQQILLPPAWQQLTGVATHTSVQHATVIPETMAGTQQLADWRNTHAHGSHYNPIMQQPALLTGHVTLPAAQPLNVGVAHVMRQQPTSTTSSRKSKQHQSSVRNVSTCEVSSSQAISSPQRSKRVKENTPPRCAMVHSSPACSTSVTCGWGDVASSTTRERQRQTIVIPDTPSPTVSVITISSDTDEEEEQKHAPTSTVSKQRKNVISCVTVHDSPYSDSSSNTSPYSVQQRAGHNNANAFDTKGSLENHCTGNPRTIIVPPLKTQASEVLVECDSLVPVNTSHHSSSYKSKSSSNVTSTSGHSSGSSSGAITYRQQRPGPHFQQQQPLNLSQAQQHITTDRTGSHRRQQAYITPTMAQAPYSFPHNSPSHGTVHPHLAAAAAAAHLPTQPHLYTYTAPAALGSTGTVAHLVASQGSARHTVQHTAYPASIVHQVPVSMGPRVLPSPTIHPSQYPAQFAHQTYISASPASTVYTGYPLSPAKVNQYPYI

[24] = biological target: Glycogen synthase kinase-3 alpha (Homo sapiens) (UniProt P49840); assay: Inhibition of GSK3a (unknown origin) using [gamma-33P]ATP assessed as residual activity at 3 uM; procedure, shortened: as §3
Chain of Glycogen synthase kinase-3 alpha (Homo sapiens) (P49840 2-483 limits assumed): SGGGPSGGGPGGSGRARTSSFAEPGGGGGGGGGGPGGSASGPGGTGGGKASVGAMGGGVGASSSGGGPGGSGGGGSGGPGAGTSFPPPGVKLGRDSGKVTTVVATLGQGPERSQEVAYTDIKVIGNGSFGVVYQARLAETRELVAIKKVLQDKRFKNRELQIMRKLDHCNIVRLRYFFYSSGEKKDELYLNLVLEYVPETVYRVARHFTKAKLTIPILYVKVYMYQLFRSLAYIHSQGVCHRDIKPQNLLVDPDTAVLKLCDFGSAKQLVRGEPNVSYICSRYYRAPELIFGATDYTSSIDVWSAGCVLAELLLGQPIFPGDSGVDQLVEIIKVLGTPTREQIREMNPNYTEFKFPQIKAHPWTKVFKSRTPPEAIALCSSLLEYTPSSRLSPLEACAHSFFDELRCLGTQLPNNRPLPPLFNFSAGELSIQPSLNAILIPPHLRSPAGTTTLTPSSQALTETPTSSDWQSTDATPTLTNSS

[25] = biological target: G protein-coupled receptor kinase 5 (Homo sapiens) (UniProt P34947); assay: Inhibition of GRK5 (unknown origin) using [gamma-33P]ATP assessed as residual activity at 3 uM; procedure, shortened: as §3
[26] = biological target: Macrophage colony-stimulating factor 1 receptor (Homo sapiens) (UniProt P07333); assay: Inhibition of FMS (unknown origin) using [gamma-33P]ATP assessed as residual activity at 3 uM; procedure, shortened: as §3
[27] = biological target: Fibroblast growth factor receptor 1 (Homo sapiens) (UniProt P11362); assay: Inhibition of FGFR1 (unknown origin) using [gamma-33P]ATP assessed as residual activity at 3 uM; procedure, shortened: as §2
[28] = biological target: Serine/threonine-protein kinase PLK2 (Homo sapiens) (UniProt Q9NYY3); assay: Inhibition of PLK2 (unknown origin) using [gamma-33P]ATP assessed as residual activity at 3 uM
[29] = biological target: Protein kinase C eta type (Homo sapiens) (UniProt P24723); assay: Inhibition of PKCeta (unknown origin) using [gamma-33P]ATP assessed as residual activity at 3 uM
Chain of Protein kinase C eta type (Homo sapiens) (P24723 whole entry): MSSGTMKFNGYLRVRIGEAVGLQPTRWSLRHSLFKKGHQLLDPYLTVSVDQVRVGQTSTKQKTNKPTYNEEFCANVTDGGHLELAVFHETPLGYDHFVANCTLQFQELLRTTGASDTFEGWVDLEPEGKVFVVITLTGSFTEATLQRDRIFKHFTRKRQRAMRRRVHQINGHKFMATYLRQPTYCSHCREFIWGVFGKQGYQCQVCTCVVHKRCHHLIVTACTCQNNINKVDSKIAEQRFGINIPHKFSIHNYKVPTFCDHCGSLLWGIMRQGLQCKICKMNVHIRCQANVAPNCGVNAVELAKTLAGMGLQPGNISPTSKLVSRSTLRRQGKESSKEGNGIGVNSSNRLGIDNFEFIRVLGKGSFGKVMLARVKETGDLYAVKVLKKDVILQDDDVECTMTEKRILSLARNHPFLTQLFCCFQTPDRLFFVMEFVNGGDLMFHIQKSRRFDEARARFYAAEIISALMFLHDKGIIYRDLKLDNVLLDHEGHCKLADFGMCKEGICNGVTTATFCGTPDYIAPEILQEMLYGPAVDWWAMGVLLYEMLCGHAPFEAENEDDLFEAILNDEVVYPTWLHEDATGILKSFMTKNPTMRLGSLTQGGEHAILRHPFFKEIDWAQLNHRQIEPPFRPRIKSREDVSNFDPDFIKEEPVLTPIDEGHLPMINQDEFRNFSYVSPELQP

[30] = biological target: Ephrin type-A receptor 1 (Homo sapiens) (UniProt P21709); assay: Inhibition of EPHA1 (unknown origin) using [gamma-33P]ATP assessed as residual activity at 3 uM; procedure, shortened: as §2
[31] = biological target: Eukaryotic elongation factor 2 kinase (Homo sapiens) (UniProt O00418); assay: Inhibition of EEF2K (unknown origin) using [gamma-33P]ATP assessed as residual activity at 3 uM; procedure, shortened: as §2
[32] = biological target: Death-associated protein kinase 2 (Homo sapiens) (UniProt Q9UIK4); assay: Inhibition of DAPK2 (unknown origin) using [gamma-33P]ATP assessed as residual activity at 3 uM; procedure, shortened: as §2
Chain of Death-associated protein kinase 2 (Homo sapiens) (Q9UIK4 whole entry, looked up): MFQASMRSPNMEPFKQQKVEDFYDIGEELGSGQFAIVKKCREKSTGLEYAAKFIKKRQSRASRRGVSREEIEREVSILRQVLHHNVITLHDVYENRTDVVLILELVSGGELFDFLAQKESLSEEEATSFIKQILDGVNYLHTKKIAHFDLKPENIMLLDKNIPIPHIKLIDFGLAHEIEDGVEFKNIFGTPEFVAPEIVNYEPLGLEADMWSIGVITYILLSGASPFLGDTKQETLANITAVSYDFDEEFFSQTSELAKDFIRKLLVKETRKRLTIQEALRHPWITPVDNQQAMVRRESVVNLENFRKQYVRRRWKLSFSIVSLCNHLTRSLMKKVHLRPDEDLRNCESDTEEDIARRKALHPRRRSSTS

Chain of Proto-oncogene tyrosine-protein kinase receptor Ret (Homo sapiens), P07949 [V804L] (P07949 whole entry V804L): as the sequence (P07949 whole entry) above, with V804L counted along it

Activity [1]: 94%
Activity [2]: 94%
Activity [3]: 80%
Activity [4]: 89%
Activity [5]: 94%
Activity [6]: 98%
Activity [7]: 94%
Activity [8]: 85%
Activity [9]: 102%
Activity [10]: 106%
Activity [11]: 98%
Activity [12]: 94%
Activity [13]: 89%
Activity [14]: 87%
Activity [15]: 100%
Activity [16]: 94%
Activity [17]: 90%
Activity [18]: 66%
Activity [19]: 71%
Activity [20]: 106%
Activity [21]: 94%
Activity [22]: 94%
Activity [23]: 101%
Activity [24]: 81%
Activity [25]: 103%
Activity [26]: 96%
Activity [27]: 95%
Activity [28]: 95%
Activity [29]: 93%
Activity [30]: 95%
Activity [31]: 104%
SMILES: CCc1ccc(-c2ccc3c(c2)-c2[nH]ncc2S(=O)(=O)N3C)cc1
Activity [32]: 102%

— ChEMBL document CHEMBL2346629, “Discovery and characterization of novel allosteric FAK inhibitors” (Eur J Med Chem, 2013)
